Measurements: ChEMBL document CHEMBL1122417, “Synthesis of 3-hydroxy-3-cyclohexylbutyric acid derivatives. 1. Cyclic homologues of 3-hydroxy-3-methylglutaric acid” (1983)

Columns and labels:
Format in all cases: functional
Rattus norvegicus [1] = species: Rattus norvegicus; experiment: Percent inhibition of [14C]acetate incorporation into CO2, after incubation with rat liver slices at a concentration of 0.005 M
How it was run: (§1)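 Rat liver slices (250 mg) were incubated with and without compound in 4 mL Krebs-Ringer bicarbonate buffer, pH 7.4, containing 4 mM [2-14C]acetate and flushed with 95% O2-5% CO2. 14C incorporation into CO2, long-chain fatty acids and cholesterol was measured and compared against incubations without compound. Values are arithmetic means of three determinations.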

Rattus norvegicus [2] = species: Rattus norvegicus; experiment: Percent inhibition of [14C]acetate incorporation into long-chain fatty acids, after incubation with rat liver slices, at a concentration of 0.005 M; how it was run: as §1
Rattus norvegicus [3] = species: Rattus norvegicus; experiment: Percent inhibition of [14C]acetate incorporation into cholesterol, after incubation with rat liver slices, at a concentration of 0.005 M; how it was run: as §1
Rattus norvegicus [4] = species: Rattus norvegicus; experiment: Percent inhibition of [14C]acetate incorporation into cholesterol, after incubation with rat liver slices, at a concentration of 0.0005 M; how it was run: as §1
Rattus norvegicus [5] = species: Rattus norvegicus; experiment: Percent inhibition of [14C]acetate incorporation into long-chain fatty acids, after incubation with rat liver slices, at a concentration of 0.0005 M; how it was run: as §1
Rattus norvegicus [6] = species: Rattus norvegicus; experiment: Percent inhibition of [14C]-acetate incorporation into CO2, after incubation with rat liver slices at a concentration of 0.0005 M; how it was run: as §1

With CC1(CC(=O)O)OC(=O)[C@@H]2CCCC[C@H]21 (some centres undefined) the Inhibition (Rattus norvegicus [1]) was 37%, the Inhibition (Rattus norvegicus [2]) was 67% and the Inhibition (Rattus norvegicus [3]) was 42%.
With CCC1(C)OC(=O)c2ccccc21 (centres undefined) the Inhibition (Rattus norvegicus [1]) was 86%, the Inhibition (Rattus norvegicus [4]) was 22% and the Inhibition (Rattus norvegicus [5]) was 29%. The Inhibition (Rattus norvegicus [6]) was <10%, the Inhibition (Rattus norvegicus [2]) was 99% and the Inhibition (Rattus norvegicus [3]) was 99%.
CC1(CC(=O)O)OC(=O)C2=C1CCCC2 (centres undefined) was tested, and the Inhibition (Rattus norvegicus [1]) was 45%, the Inhibition (Rattus norvegicus [2]) was 83% and the Inhibition (Rattus norvegicus [3]) was 63%.
In the case of CC1(CC(=O)O)OC(=O)c2ccccc21 (centres undefined), the Inhibition (Rattus norvegicus [1]) is reported as <10%, the Inhibition (Rattus norvegicus [2]) is reported as 54% and the Inhibition (Rattus norvegicus [3]) is reported as 48%.
CCC1(C)OC(=O)C2=C1CCCC2 (centres undefined) was tested, and the Inhibition (Rattus norvegicus [1]) was 63%, the Inhibition (Rattus norvegicus [2]) was 81% and the Inhibition (Rattus norvegicus [3]) was 81%.
Molecule CC1(CC(=O)O)OC(=O)[C@H]2CCCC[C@H]21 (some centres undefined) has an Inhibition (Rattus norvegicus [1]) of 23%, an Inhibition (Rattus norvegicus [2]) of 34% and an Inhibition (Rattus norvegicus [3]) of 30%.
For CC(O)(CC(=O)O)CC(=O)O [MEGLUTOL], the Inhibition (Rattus norvegicus [1]) was <10%, the Inhibition (Rattus norvegicus [2]) was <10% and the Inhibition (Rattus norvegicus [3]) was 12%.
